According to PubChem BioAssay AID588686 (Southern Research Specialized Biocontainment Screening …, 2011):
Activity calls are given as the source filed them.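 How the source made its calls: active means inhibition of 30% or more at any tested concentration; inactive means the rest.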

target: M1-family alanyl aminopeptidase PfA-M1 [Plasmodium falciparum 3D7]; test: inhibition of malaria M1 alanyl aminopeptidase – biochemical, QFRET, H-Leu-NHMec substrate, dose response (AID 588686); details: recombinant PfM1AAP, H-Leu-NHMec fluorogenic cleavage
How it was run: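 Assay system: purified recombinant P. falciparum M1 alanyl aminopeptidase (PfM1AAP); Quantity: enzyme 5 µg/mL; Compound: 10 doses, 1:2 steps, top 100 µM; Times: enzyme reaction with compounds for 90 min, room temperature; Read-out basis: % inhibition and fitted IC50; Also added: fluorogenic substrate H-Leu-NHMec at 0.1 mM final; Measured by: fluorescence at 370/460 nm.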

| Structure (SMILES) | IC50 |
| --- | --- |
| O=C(NCc1ccc2c(c1)OCO2)C1CCN(S(=O)(=O)c2ccc(-c3cncc4ccccc34)s2)CC1 | 11.4 µM |
| CC(C)(C)c1ccc(-c2ccc(S(=O)(=O)N3CCC(C(=O)NCc4ccc5c(c4)OCO5)CC3)s2)cc1 | 49.9 µM |
| CN(C)c1ccc(CNC(=O)C2CCN(S(=O)(=O)c3ccc(Br)s3)CC2)cc1 | 23.8 µM |

same assay, conditions: recombinant PfM1AAP, H-Leu-NHMec fluorogenic cleavage; at 100 µM (top of the series)

| Structure (SMILES) | inhibition |
| --- | --- |
| CC[C@H](C)[C@H](NC(=O)c1ccc([N+](=O)[O-])cc1)C(=O)NCc1ccc(F)cc1 | inactive |
| O=C(NCc1ccc2c(c1)OCO2)C1CCN(S(=O)(=O)c2ccc(-c3ccccc3)s2)CC1 | inactive |
| CC[C@H](C)[C@H](NC(=O)c1ccc([N+](=O)[O-])cc1)C(=O)NCc1ccccc1 | inactive |
| CC[C@H](C)[C@H](NS(=O)(=O)c1cccs1)C(=O)NCc1ccc(F)cc1 | inactive |
| CC[C@H](C)[C@H](NC(=O)c1ccc(C(C)(C)C)cc1)C(=O)NCc1ccc(C(F)(F)F)cc1 | inactive |
| CC(=O)Nc1cccc(-c2ccc(S(=O)(=O)N3CCC(C(=O)NCc4ccc5c(c4)OCO5)CC3)s2)c1 | inactive |
| CC[C@H](C)[C@H](NC(=O)c1ccc([N+](=O)[O-])cc1)C(=O)NCc1ccc(C(F)(F)F)cc1 | inactive |
| O=C(NCc1ccc2c(c1)OCO2)C1CCN(S(=O)(=O)c2ccc(-c3cccc(F)c3)s2)CC1 | inactive |
| COc1cccc(-c2ccc(S(=O)(=O)N3CCC(C(=O)NCc4ccc5c(c4)OCO5)CC3)s2)c1 | inactive |
| CC[C@H](C)[C@H](NS(=O)(=O)c1ccc(Br)s1)C(=O)NCc1ccc(F)cc1 | inactive |
| COc1ccc(-c2ccc(S(=O)(=O)N3CCC(C(=O)NCc4ccc5c(c4)OCO5)CC3)s2)cc1 | inactive |
| CC[C@H](C)[C@H](NS(=O)(=O)c1ccc(Br)s1)C(=O)NCc1ccc(C(F)(F)F)cc1 | inactive |
| CC[C@H](C)[C@H](NS(=O)(=O)c1ccc(Br)s1)C(=O)O | inactive |
